Tests used:
[1] = target: T1, Sodium- and chloride-dependent glycine transporter 1 (Homo sapiens, UniProt P48067); test: Inhibition of GlyT1 in human JAR cells assessed as inhibition of [3H]glycine uptake preincubated for 1 mins measured after 2 hrs by liquid scintillation counting; assay type: cell-based
T1 sequence (P48067 whole entry): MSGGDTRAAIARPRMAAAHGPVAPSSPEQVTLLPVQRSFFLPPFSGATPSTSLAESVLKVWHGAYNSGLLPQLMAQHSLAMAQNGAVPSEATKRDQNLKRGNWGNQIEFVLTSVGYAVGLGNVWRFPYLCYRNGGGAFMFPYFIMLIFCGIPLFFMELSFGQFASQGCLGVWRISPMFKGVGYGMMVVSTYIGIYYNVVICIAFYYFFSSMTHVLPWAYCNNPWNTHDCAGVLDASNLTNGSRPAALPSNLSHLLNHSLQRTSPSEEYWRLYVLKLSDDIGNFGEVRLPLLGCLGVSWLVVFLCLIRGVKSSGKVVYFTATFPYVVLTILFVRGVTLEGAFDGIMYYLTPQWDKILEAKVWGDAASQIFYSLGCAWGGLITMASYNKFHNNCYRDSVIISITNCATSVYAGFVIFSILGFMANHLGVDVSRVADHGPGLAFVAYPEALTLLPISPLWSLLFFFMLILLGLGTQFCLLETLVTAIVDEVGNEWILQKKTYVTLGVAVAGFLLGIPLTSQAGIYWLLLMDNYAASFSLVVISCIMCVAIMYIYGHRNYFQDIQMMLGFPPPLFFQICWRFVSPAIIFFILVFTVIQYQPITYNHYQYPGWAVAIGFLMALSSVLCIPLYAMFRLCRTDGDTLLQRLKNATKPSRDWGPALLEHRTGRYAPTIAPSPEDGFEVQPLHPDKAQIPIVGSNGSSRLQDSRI
Procedure, shortened: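 [3H]glycine (final 10 µM) was added for 2 h at room temperature; nonspecific uptake was defined with 10 mM glycine. Cells were lysed in NaOH and counted by liquid scintillation. IC50 values are from at least three measurements, mean ± SEM.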

[2] = target: T1, Sodium- and chloride-dependent glycine transporter 1; test: Inhibition of human GlyT1 expressed in CHO cells assessed as inhibition of [3H]glycine uptake preincubated for 1 mins measured after 2 hrs by liquid scintillation counting; assay type: cell-based

SMILES	IC50 [1] [nM]	IC50 [2] [nM]
O=C(N[C@@H](c1ccccc1)[C@@H]1CCCCN1)c1cccc(C(F)(F)F)c1I	43	–
O=C(N[C@@H](c1ccccc1)[C@@H]1CCCCN1)c1cccc(C(F)(F)F)c1Cl	80.1	314

— ChEMBL document CHEMBL1938298, “Synthesis and characterization of [¹²⁵I]2-iodo N-[(S)-{(S)-1-methylpiperidin-2-yl}(phenyl)methyl]3-trifluoromethyl-benzamide as novel imaging probe for glycine transporter 1” (Bioorg Med Chem, 2011)
